Screening data from PubChem BioAssay.
In the library only some 1.5% were active in any assay of this set; here they are far more common.
dFosB activator – activators of mouse delta FosB homodimer; P13346; purified delta FosB, TAMRA-CDK5 oligo fluorescence polarization; percent of positive-control signal above neutral wells; activation, % at 25 µM; 0.99% of 340,000 active; AID 493131;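 active means mean activation above about 17%, with every replicate also reaching it, limit read from the data, passing the limit was not always enough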
AF4-AF9 inh – inhibitors of human MLL-AF4/AF9 interaction; AlphaScreen, biotin-AF4 peptide binding to FLAG-AF9; inhibition, % at 10 µM; 0.47% of 350,000 active;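 active means every replicate reaching a set inhibition limit, whatever the replicate mean, cut at about 25% in these data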;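 further: 0% = plate neutral control median and 100% = total signal loss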
RAD54 inh – blocks human RAD54 Holliday junction branch migration. FAM/BHQ fluorescence. 0.14% of 360,000 active. AID 602329. Q92698. inhibition, % at 10.4 µM;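 active means mean normalized replicate activity at least 40 and at least half of replicates scoring 40 or more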;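 further: 0% = median of neutral control wells and 100% = median of positive control wells; inhibitors cause a drop in the FAM fluorescence signal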
S100A4 inh HTS – blocks human S100A4 binding to myosin IIA peptide; S100A4/TAMRA-MyoIIA peptide fluorescence polarization; inhibition, % at 10.7 µM; 0.14% of 360,000 active; AID 652163;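 active means mean inhibition of at least 70% across replicates, with every replicate also reaching that level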
Target sequence (P26447 whole entry, looked up): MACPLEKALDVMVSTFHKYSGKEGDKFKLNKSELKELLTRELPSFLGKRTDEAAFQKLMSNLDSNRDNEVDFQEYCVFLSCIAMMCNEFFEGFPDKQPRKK
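Compound dosing: one dose per compound; test system: human S100A4 monomer with TAMRA-labelled myosin IIA peptide; probe or stimulus: TAMRA-labelled myosin IIA heavy-chain peptide probe, 5 nM; medium: HEPES buffer with Ca2+, pH 7.2; schedule: 5 min incubation before reading; benchmarks: neutral control DMSO, positive control TFP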
RAD52 inh – RAD52 (human) annealing inhibition | AID 651710 | inhibition, % at 18.7 µM | 0.46% of 360,000 active | P43351 | recombinant RAD52 DNA annealing, FRET fluorescence;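 active means every replicate showing at least 50% inhibition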
Target sequence (P43351 whole entry, looked up): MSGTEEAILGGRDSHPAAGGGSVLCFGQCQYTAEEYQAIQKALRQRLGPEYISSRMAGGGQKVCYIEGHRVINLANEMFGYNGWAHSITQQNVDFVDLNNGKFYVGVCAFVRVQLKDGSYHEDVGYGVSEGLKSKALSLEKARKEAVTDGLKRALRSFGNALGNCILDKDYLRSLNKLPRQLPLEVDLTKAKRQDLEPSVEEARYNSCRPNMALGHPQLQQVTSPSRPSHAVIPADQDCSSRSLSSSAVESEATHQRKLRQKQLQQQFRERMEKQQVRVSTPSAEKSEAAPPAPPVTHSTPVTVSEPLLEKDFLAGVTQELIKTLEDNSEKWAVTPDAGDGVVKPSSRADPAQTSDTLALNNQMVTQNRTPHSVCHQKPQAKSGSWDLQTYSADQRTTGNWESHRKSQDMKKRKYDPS
* hit, by the source's call; . = no result given; ! = not active in a repeat.

SMILES | dFosB activator | AF4-AF9 inh | RAD54 inh | S100A4 inh HTS | RAD52 inh
O=C(C[C@H]1CC[C@@H]2[C@H](COC[C@H](O)CN2S(=O)(=O)c2ccccc2)O1)NCc1ccc(-c2ccccc2)cc1 | . | 10.8 | -6.2 | -1.0 | 56.0*
C(=C\c1ccncc1)/c1ccccc1 | -9.8 | 5.9 | 4.8 | 3.6 | 1.8
O=C(C[C@H]1CC[C@@H](NC(=O)Nc2cc(F)ccc2F)[C@H](CO)O1)NCc1ccc2c(c1)OCO2 | . | -14.6 | 1.7 | 7.6 | 7.9
C[C@@H]1CCCCO[C@@H](CN(C)CC2CCCCC2)[C@H](C)CN([C@H](C)CO)C(=O)c2cc(NC(=O)c3ccccc3)ccc2O1 | . | 27.0* | -0.7 | 5.6 | 12.8
COc1ccc(S(=O)(=O)N[C@H]2C=C[C@H](CC(=O)N3CCN(c4ccccc4)CC3)O[C@@H]2CO)cc1 | . | -0.2 | -8.6 | 11.2 | -5.3
CO[C@H]1CN(C)C(=O)c2ccc(NS(=O)(=O)c3cn(C)cn3)cc2OC[C@@H](C)N(C)C[C@H]1C | . | -1.4 | -9.8 | 4.0 | -0.4
CC1(C)c2ccccc2N(CC(N)=O)C12C=Cc1ccccc1O2 (stereo unspecified) | 12.3 | 6.7 | -0.8 | -65.2 | -76.4
CCCC#Cc1ccc2c(c1)[C@H]1[C@H](CCN1S(=O)(=O)c1cn(C)cn1)[C@H](CO)N2 | . | 6.1 | . | 26.1 | 6.2
C[C@@H]1CN([C@H](C)CO)C(=O)c2cc(NC(=O)c3ccncc3)ccc2O[C@@H](C)CCCCO[C@H]1CN(C)Cc1ccc(Cl)c(Cl)c1 | . | 5.8 | . | 1.9 | 13.3
O=C(Cn1c2ccccc2c(=O)c2cc([N+](=O)[O-])ccc21)Nc1ccccc1Cl | 62.8* | -2.1 | . | 9.1 | -26.4
C[C@H](CO)N1C[C@H](C)[C@H](CN(C)S(=O)(=O)c2cccs2)OCCCC[C@H](C)Oc2ccc(NS(C)(=O)=O)cc2C1=O | . | -6.6 | -6.4 | 6.6 | 9.4
COc1ccccc1-c1c(C)nn2c(-c3ccccc3)cc(C)nc12 | -8.2 | 26.5* | . | 0.0 | -8.5
CCN(CC)c1ccc(NC(=O)Nc2ccccc2)cc1 | -9.0 | 25.4* | 14.7 | -15.1 | -4.9
CC(=O)c1cccc(NC(=O)c2cccc(N3C(=O)c4ccccc4C3=O)c2)c1 | 31.1* | -2.7 | -36.8 | 11.9 | -11.0
C[C@@H]1CN([C@@H](C)CO)C(=O)c2cc(NC(=O)C3CCCCC3)ccc2O[C@@H](C)CCCCO[C@@H]1CN(C)C(=O)Nc1ccc(C(F)(F)F)cc1 | . | -1.0 | -0.1 | -10.1 | 60.5*
O=C(Cc1ccncc1)NCC[C@@H]1CC[C@@H](NC(=O)C2CCOCC2)[C@@H](CO)O1 | . | -0.7 | -6.0 | 102.1* | -12.9
O=C1[C@@H]2Cc3c([nH]c4ccccc34)C(c3cccc([N+](=O)[O-])c3)N2C(=O)CN1C1CCN(Cc2ccccc2)CC1 (stereo partly specified) | 82.2* | 14.0 | 8.0 | -1.9 | -0.2
Cc1cc2ccccc2n1CCNC(=O)c1ccc(S(=O)(=O)N2CCCCC2)cc1 | -8.6 | 4.3 | -4.2 | 123.6* | 15.3
C[C@@H]1CN([C@@H](C)CO)C(=O)Cc2cc(NC(=O)CCCN(C)C)ccc2O[C@H]1CN(C)Cc1ccc(-c2ccccc2)cc1 | . | 15.0 | . | -4.9 | 76.7*!
C[C@@H]1CCCCO[C@@H](CN(C)C(=O)c2ccccc2)[C@@H](C)CN([C@@H](C)CO)C(=O)c2cc(NS(=O)(=O)c3cn(C)cn3)ccc2O1 | . | -2.4 | -6.3 | 1.6 | -8.1
COc1cc(C2CC(=O)Oc3c(C(CCN4CCN(c5ccccc5)CC4)c4ccc(N(C)C)cc4)c(OC)cc(OC)c32)cc(OC)c1OC (stereo unspecified) | -1.4 | 16.0 | 3.2 | 5.1 | -5.1
COc1cc2c(cc1OC)C(c1ccc(-c3cc(Cl)ccc3Cl)o1)=NCC2 | 2.1 | 5.8 | 11.5 | 18.2 | .
Cc1n[nH]c(C)c1S(=O)(=O)N(CC(=O)N1CCc2ccccc21)c1ccc(C(C)C)cc1 | 50.1* | 1.6 | 5.6 | -0.9 | -5.0
Cc1ccc(CN2CCSc3ccc(C(=O)NC4CCN(Cc5ccccc5)CC4)cc32)cc1 | 43.0* | 14.3 | -0.2 | -3.3 | -27.3
O=C(COC(=O)c1sc2ccccc2c1Cl)NC1CCCCC1 | 0.7 | . | . | . | .
SMILES | dFosB activator | AF4-AF9 inh | RAD54 inh | S100A4 inh HTS | RAD52 inh
C[C@H]1CCCCO[C@H](CN(C)C(=O)CCCN(C)C)[C@@H](C)CN([C@@H](C)CO)C(=O)c2cc(NC(=O)Nc3ccc(F)cc3)ccc2O1 | . | -1.0 | 3.3 | -0.6 | 43.9
CC(C)NC(=O)N(C)C[C@@H]1Oc2ccc(NC(=O)c3ccncc3)cc2C(=O)N([C@H](C)CO)C[C@H]1C | . | -15.9 | -16.9 | -3.6 | 3.3
CCCN(C)C[C@@H]1Oc2ncc(C#Cc3ccc(OC)c(OC)c3)cc2C(=O)N([C@H](C)CO)C[C@@H]1C | . | 7.4 | 9.5 | 6.4 | 18.8
C[C@@H]1CN([C@@H](C)CO)C(=O)Cc2cc(N(C)C)ccc2O[C@H]1CN(C)Cc1ccncc1 | . | -3.0 | 6.6 | 3.3 | 7.8
C[C@@H]1CN([C@@H](C)CO)C(=O)Cc2cc(NC(=O)CCCN(C)C)ccc2O[C@H]1CN(C)Cc1ccc(C(=O)Nc2ccccc2N)cc1 | . | 31.2* | . | 6.2 | 83.4*
CCC(C)NC(=O)c1cc(-c2cccs2)nc2ccccc12 (stereo unspecified) | -0.5 | 2.6 | -8.6 | -0.6 | -5.7
CO[C@H]1CN(C)C(=O)c2cc(NC(=O)C3CC3)ccc2OC[C@H](C)N(C(C)=O)C[C@@H]1C | . | -2.2 | -11.7 | -15.4 | -7.4
COc1ccc(Nc2ccccc2N)cc1 | -10.9 | 40.0* | . | -24.4 | -11.0
CCn1c(C)c(C)c2cc(C(=O)NCCCN3CCCCCC3)ccc21 | -1.1 | 29.3* | 7.2 | -41.3 | -20.9
O=C(COC(=O)c1ccccc1F)NCc1ccc2c(c1)OCO2 | 0.5 | -0.1 | -4.9 | -1.3 | -12.8
C[C@H]1CN([C@@H](C)CO)C(=O)CCCn2nncc2CO[C@H]1CN(C)S(=O)(=O)c1ccc2c(c1)OCCCO2 | . | 0.9 | 3.4 | 116.6*! | -9.1
O=C(C[C@H]1CC[C@@H]2[C@H](COC[C@@H](O)CN2S(=O)(=O)c2cccc(Cl)c2)O1)NC1CCCC1 | . | 26.2* | -10.0 | 12.0 | 40.4
Nc1ccc(Nc2ccccc2N)cc1 | 4.4 | . | . | . | .
Cc1ccccc1S(=O)(=O)N1C[C@@H](O)COC[C@H]2O[C@H](CC(=O)NCCc3ccccc3)CC[C@@H]21 | . | 13.7 | -23.0 | 6.2 | 71.8*
C[C@@H]1CCCCO[C@@H](CN(C)Cc2ccc3c(c2)OCO3)[C@@H](C)CN([C@@H](C)CO)C(=O)c2cc(NC(=O)Nc3ccc4c(c3)OCO4)ccc2O1 | . | 11.7 | 6.7 | -10.4 | 54.7*
Cc1cc(C(C)(C)C)ccc1NC(=O)CC(C)(C)CC(=O)O | 1.2 | 25.9* | -5.2 | -1.0 | -7.5
C[C@@H]1CN([C@@H](C)CO)C(=O)c2c(c3ccccc3n2C)-c2ccccc2CO[C@H]1CN(C)Cc1ccc2c(c1)OCCN2C | . | 39.0* | . | -7.0 | 28.1
